In ChEMBL document CHEMBL2413028, “1-Hydroxypyrazole as a bioisostere of the acetic acid moiety in a series of aldose reductase inhibitors” (Bioorg Med Chem, 2013) one finds IC50 and Ratio IC50 data, which are given here for 12 molecules.

Structures are written as SMILES.

For assay [1], the target named is Aldo-keto reductase family 1 member A1 (Rattus norvegicus, UniProt P51635). In words: Inhibition of partially purified Fischer-344 rat kidney ALR1 using D,L-glycuronate as substrate assessed as NADPH consumption by spectrophotometry. The gist of the method: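 Kidneys from Fischer-344 rats of both sexes homogenized in 3 vol 10 mM sodium phosphate buffer; 10,000g supernatant taken through ammonium sulfate fractions at 40%, 50% and 75% saturation. Last pellet redissolved in 10 mM sodium phosphate pH 7.2 with 2.0 mM EDTA and 2.0 mM β-mercaptoethanol, DEAE-treated, stored at −80 °C. Substrate D-glycuronate at 37 °C. NADPH loss read at 340 nm. Five concentrations, triplicate; IC50 by least squares on linear part of log(dose)–response.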
Sequence of Aldo-keto reductase family 1 member A1 (P51635 whole entry, looked up): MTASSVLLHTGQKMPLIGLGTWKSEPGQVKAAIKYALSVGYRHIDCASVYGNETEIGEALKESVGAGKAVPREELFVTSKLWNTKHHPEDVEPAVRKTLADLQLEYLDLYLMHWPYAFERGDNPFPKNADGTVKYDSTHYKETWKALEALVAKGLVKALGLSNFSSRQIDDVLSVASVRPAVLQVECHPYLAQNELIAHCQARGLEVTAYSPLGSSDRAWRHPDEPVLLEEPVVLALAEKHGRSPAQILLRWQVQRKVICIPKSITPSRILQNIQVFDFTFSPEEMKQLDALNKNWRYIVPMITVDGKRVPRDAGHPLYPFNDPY

Assay [2] concerns the target Aldo-keto reductase family 1 member B1 (Rattus norvegicus, UniProt P07943). In words: Inhibition of partially purified Fischer-344 rat lens ALR2 using D,L-glyceraldehyde as substrate assessed as NADPH consumption by spectrophotometry. The arrangement: species or system Lens of camera-type eye. The gist of the method:
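Supernatant brought to 40% ammonium sulfate saturation and spun again; supernatant used directly or kept ≤24 h at −80 °C. Compounds dissolved in 0.2 M NaHCO3. Substrate D,L-glyceraldehyde at 30 °C; NADPH loss at 340 nm. Five concentrations, triplicate; IC50 by least-squares fit of linear log(dose)–response region.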

The species entered for another assay is Rattus norvegicus. In words: Selectivity index, ratio of IC50 for partially purified Fischer-344 rat kidney ALR1 to IC50 for partially purified Fischer-344 rat lens ALR2. To be noted: Lens of camera-type eye.

Regarding `O=C(c1ccccc1)c1ccn(-c2cnn(O)c2)c1`, the IC50 – broadly, the point on the concentration scale where inhibition reaches its midpoint – in assay [1] came to 10.8 µM; in assay [2] it was 1.14 µM. In addition, in the assay listed under Rattus norvegicus, the Ratio IC50 worked out at 9.46.
Take `O=C(O)Cn1ccc(C(=O)c2ccccc2)c1`: in assay [1], the IC50 is more than 100 µM. In the assay listed under Rattus norvegicus, the Ratio IC50 is more than 50.8.
In the case of `COc1ccc(C(=O)c2ccn(-c3cnn(O)c3)c2)cc1`, the IC50 in assay [1] was determined as 10.8 µM; in assay [2], 0.708 µM. The Ratio IC50 in the assay listed under Rattus norvegicus is 11.2.
Taken in the same sequence, the figures for `O=C(c1ccccc1)c1cccn1-c1cnn(O)c1` were more than 100 µM, 13.5 µM and more than 7.41.
For `O=C(O)Cn1cccc1C(=O)c1ccccc1`, in that order: more than 100 µM, 22 µM and more than 4.54.
For `O=C(c1ccc(-c2ccccc2)cc1)c1cccn1-c1cnn(O)c1`, in that order: more than 100 µM, 9.81 µM and more than 10.2.
On to `COc1ccc(C(=O)c2cccn2CC(=O)O)cc1`, for which the IC50 was more than 100 µM in assay [1] and 4.57 µM in assay [2]. In addition, in the assay listed under Rattus norvegicus, the Ratio IC50 is more than 21.9.
For `O=C(c1ccc(-c2ccccc2)cc1)c1ccn(-c2cnn(O)c2)c1`, in that order: 62.1 µM, 0.698 µM and 88.9.
For `O=C(O)Cn1cccc1C(=O)c1ccc(-c2ccccc2)cc1`, in that order: more than 100 µM, 7 µM and more than 14.3.
Taken in the same sequence, the figures for `COc1ccc(C(=O)c2ccn(CC(=O)O)c2)cc1` were more than 100 µM, 1.6 µM and more than 62.4.
In the case of `COc1ccc(C(=O)c2cccn2-c2cnn(O)c2)cc1`, the IC50 in assay [1] is more than 100 µM; in assay [2], 15.1 µM. Besides, the Ratio IC50 in the assay listed under Rattus norvegicus is more than 6.67.
For `O=C(O)Cn1ccc(C(=O)c2ccc(-c3ccccc3)cc2)c1`, in that order: 52.5 µM, 0.344 µM and 153.
